Experimental data as given in ChEMBL document CHEMBL4152256, “Structure-activity relationship of new antimalarial 1-aryl-3-susbtituted propanol derivatives: Synthesis, preliminary toxicity profiling, parasite life cycle stage studies, target exploration, and targeted delivery” (Eur J Med Chem, 2018).

Legend:
[1] = Genotoxicity in Salmonella typhimurium TA1535 harboring pSK1002 assessed as umu gene induction at 0.0002 mg/ml in absence of Sprague-Dawley rat liver S9 fraction after by SOS/umu assay relative to control; assay type: toxicity, organism-based; details: salmonella enterica subsp. enterica serovar typhimurium, read-out: FC
[2] = Genotoxicity in Salmonella typhimurium TA1535 harboring pSK1002 assessed as survival at 0.016 mg/ml in presence of Sprague-Dawley rat liver S9 fraction after by SOS/umu assay relative to control; assay type: toxicity, organism-based; details: salmonella enterica subsp. enterica serovar typhimurium, read-out: Survival
[3] = Cytotoxicity against human HepG2A16 cells by MTT assay; assay type: cell-based; details: HepG2A16 cells
In short: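 MTT viability assay on HepG2-A16 cells, giving CC50 values.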

[4] = Genotoxicity in Salmonella typhimurium TA1535 harboring pSK1002 assessed as survival at 0.008 mg/ml in absence of Sprague-Dawley rat liver S9 fraction after by SOS/umu assay relative to control; assay type: toxicity, organism-based; details: salmonella enterica subsp. enterica serovar typhimurium, read-out: Survival
[5] = Genotoxicity in Salmonella typhimurium TA1535 harboring pSK1002 assessed as umu gene induction at 0.0005 mg/ml in absence of Sprague-Dawley rat liver S9 fraction after by SOS/umu assay relative to control; assay type: toxicity, organism-based; details: salmonella enterica subsp. enterica serovar typhimurium, read-out: FC
[6] = Genotoxicity in Salmonella typhimurium TA1535 harboring pSK1002 assessed as survival at 0.0005 mg/ml in absence of Sprague-Dawley rat liver S9 fraction after by SOS/umu assay relative to control; assay type: toxicity, organism-based; details: salmonella enterica subsp. enterica serovar typhimurium, read-out: Survival
[7] = Genotoxicity in Salmonella typhimurium TA1535 harboring pSK1002 assessed as umu gene induction at 0.0002 mg/ml in presence of Sprague-Dawley rat liver S9 fraction after by SOS/umu assay relative to control; assay type: toxicity, organism-based; details: salmonella enterica subsp. enterica serovar typhimurium, read-out: FC
Plasmodium falciparum [8] = assay: Antiplasmodial activity against multidrug-resistant Plasmodium falciparum FCR-3 by [3H]-hypoxanthine incorporation assay; assay type: functional, organism-based, FCR-3/Gambia; details: Plasmodium falciparum, FCR-3/Gambia
In short: (§1)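 Blood-stage P. falciparum 3D7 and FCR-3 were tested by a modified [3H]-hypoxanthine incorporation assay. Chloroquine was the reference in all runs.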

[9] = Genotoxicity in Salmonella typhimurium TA1535 harboring pSK1002 assessed as survival at 0.002 mg/ml in presence of Sprague-Dawley rat liver S9 fraction after by SOS/umu assay relative to control; assay type: toxicity, organism-based; details: salmonella enterica subsp. enterica serovar typhimurium, read-out: Survival
[10] = Genotoxicity in Salmonella typhimurium TA1535 harboring pSK1002 assessed as survival at 0.002 mg/ml in absence of Sprague-Dawley rat liver S9 fraction after by SOS/umu assay relative to control; assay type: toxicity, organism-based; details: salmonella enterica subsp. enterica serovar typhimurium, read-out: Survival
[11] = Genotoxicity in Salmonella typhimurium TA1535 harboring pSK1002 assessed as umu gene induction at 0.004 mg/ml in absence of Sprague-Dawley rat liver S9 fraction after by SOS/umu assay relative to control; assay type: toxicity, organism-based; details: salmonella enterica subsp. enterica serovar typhimurium, read-out: FC
[12] = Selectivity index, ratio of CC50 for human HepG2A16 cells by MTT assay to IC50 for multidrug-resistant Plasmodium falciparum FCR-3; assay type: toxicity; details: HepG2A16 cells, read-out: Ratio CC50/IC50
In short: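 HepG2-A16 human hepatoma cells were tested by MTT viability assay to give CC50. Blood-stage activity was measured against the multidrug-resistant P. falciparum FCR-3 strain by [3H]-hypoxanthine incorporation to give IC50. SI = CC50 HepG2 / FCR-3 IC50.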

[13] = Genotoxicity in Salmonella typhimurium TA1535 harboring pSK1002 assessed as umu gene induction at 0.001 mg/ml in absence of Sprague-Dawley rat liver S9 fraction after by SOS/umu assay relative to control; assay type: toxicity, organism-based; details: salmonella enterica subsp. enterica serovar typhimurium, read-out: FC
[14] = Genotoxicity in Salmonella typhimurium TA1535 harboring pSK1002 assessed as survival at 0.004 mg/ml in absence of Sprague-Dawley rat liver S9 fraction after by SOS/umu assay relative to control; assay type: toxicity, organism-based; details: salmonella enterica subsp. enterica serovar typhimurium, read-out: Survival
[15] = Genotoxicity in Salmonella typhimurium TA1535 harboring pSK1002 assessed as survival at 0.0002 mg/ml in absence of Sprague-Dawley rat liver S9 fraction after by SOS/umu assay relative to control; assay type: toxicity, organism-based; details: salmonella enterica subsp. enterica serovar typhimurium, read-out: Survival
[16] = Genotoxicity in Salmonella typhimurium TA1535 harboring pSK1002 assessed as survival at 0.001 mg/ml in absence of Sprague-Dawley rat liver S9 fraction after by SOS/umu assay relative to control; assay type: toxicity, organism-based; details: salmonella enterica subsp. enterica serovar typhimurium, read-out: Survival
[17] = Genotoxicity in Salmonella typhimurium TA1535 harboring pSK1002 assessed as umu gene induction at 0.002 mg/ml in presence of Sprague-Dawley rat liver S9 fraction after by SOS/umu assay relative to control; assay type: toxicity, organism-based; details: salmonella enterica subsp. enterica serovar typhimurium, read-out: FC
[18] = Genotoxicity in Salmonella typhimurium TA1535 harboring pSK1002 assessed as survival at 0.016 mg/ml in absence of Sprague-Dawley rat liver S9 fraction after by SOS/umu assay relative to control; assay type: toxicity, organism-based; details: salmonella enterica subsp. enterica serovar typhimurium, read-out: Survival
[19] = Genotoxicity in Salmonella typhimurium TA1535 harboring pSK1002 assessed as umu gene induction at 0.016 mg/ml in presence of Sprague-Dawley rat liver S9 fraction after by SOS/umu assay relative to control; assay type: toxicity, organism-based; details: salmonella enterica subsp. enterica serovar typhimurium, read-out: FC
[20] = Genotoxicity in Salmonella typhimurium TA1535 harboring pSK1002 assessed as survival at 0.0002 mg/ml in presence of Sprague-Dawley rat liver S9 fraction after by SOS/umu assay relative to control; assay type: toxicity, organism-based; details: salmonella enterica subsp. enterica serovar typhimurium, read-out: Survival
[21] = Genotoxicity in Salmonella typhimurium TA1535 harboring pSK1002 assessed as umu gene induction at 0.008 mg/ml in presence of Sprague-Dawley rat liver S9 fraction after by SOS/umu assay relative to control; assay type: toxicity, organism-based; details: salmonella enterica subsp. enterica serovar typhimurium, read-out: FC
Plasmodium falciparum [22] = assay: Antiplasmodial activity against chloroquine-sensitive Plasmodium falciparum 3D7 by [3H]-hypoxanthine incorporation assay; assay type: functional, organism-based; details: Plasmodium falciparum, 3D7; in short: as §1
[23] = Genotoxicity in Salmonella typhimurium TA1535 harboring pSK1002 assessed as survival at 0.008 mg/ml in presence of Sprague-Dawley rat liver S9 fraction after by SOS/umu assay relative to control; assay type: toxicity, organism-based; details: salmonella enterica subsp. enterica serovar typhimurium, read-out: Survival
[24] = Solubility of the compound in DSPC:cholesterol:DSPE-PEG2000-Mal:DOPE-Rho lipid mixture at 250 uM; assay type: physicochemical
In short: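 Compound added at 250 µM drug to the initial liposome lipid mixture (10 mM total lipid); precipitation and UV-visible absorbance above 300 nm assessed after encapsulation, removal of unencapsulated material and extraction with 1% w/v SDS in RPMI-A.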

[25] = Genotoxicity in Salmonella typhimurium TA1535 harboring pSK1002 assessed as umu gene induction at 0.001 mg/ml in presence of Sprague-Dawley rat liver S9 fraction after by SOS/umu assay relative to control; assay type: toxicity, organism-based; details: salmonella enterica subsp. enterica serovar typhimurium, read-out: FC
[26] = Genotoxicity in Salmonella typhimurium TA1535 harboring pSK1002 assessed as survival at 0.004 mg/ml in presence of Sprague-Dawley rat liver S9 fraction after by SOS/umu assay relative to control; assay type: toxicity, organism-based; details: salmonella enterica subsp. enterica serovar typhimurium, read-out: Survival
[27] = Genotoxicity in Salmonella typhimurium TA1535 harboring pSK1002 assessed as umu gene induction at 0.002 mg/ml in absence of Sprague-Dawley rat liver S9 fraction after by SOS/umu assay relative to control; assay type: toxicity, organism-based; details: salmonella enterica subsp. enterica serovar typhimurium, read-out: FC
[28] = Genotoxicity in Salmonella typhimurium TA1535 harboring pSK1002 assessed as umu gene induction at 0.016 mg/ml in absence of Sprague-Dawley rat liver S9 fraction after by SOS/umu assay relative to control; assay type: toxicity, organism-based; details: salmonella enterica subsp. enterica serovar typhimurium, read-out: FC
[29] = Genotoxicity in Salmonella typhimurium TA1535 harboring pSK1002 assessed as umu gene induction at 0.0005 mg/ml in presence of Sprague-Dawley rat liver S9 fraction after by SOS/umu assay relative to control; assay type: toxicity, organism-based; details: salmonella enterica subsp. enterica serovar typhimurium, read-out: FC
[30] = Genotoxicity in Salmonella typhimurium TA1535 harboring pSK1002 assessed as survival at 0.0005 mg/ml in presence of Sprague-Dawley rat liver S9 fraction after by SOS/umu assay relative to control; assay type: toxicity, organism-based; details: salmonella enterica subsp. enterica serovar typhimurium, read-out: Survival
[31] = Genotoxicity in Salmonella typhimurium TA1535 harboring pSK1002 assessed as survival at 0.001 mg/ml in presence of Sprague-Dawley rat liver S9 fraction after by SOS/umu assay relative to control; assay type: toxicity, organism-based; details: salmonella enterica subsp. enterica serovar typhimurium, read-out: Survival
[32] = Genotoxicity in Salmonella typhimurium TA1535 harboring pSK1002 assessed as umu gene induction at 0.004 mg/ml in presence of Sprague-Dawley rat liver S9 fraction after by SOS/umu assay relative to control; assay type: toxicity, organism-based; details: salmonella enterica subsp. enterica serovar typhimurium, read-out: FC
[33] = Genotoxicity in Salmonella typhimurium TA1535 harboring pSK1002 assessed as umu gene induction at 0.008 mg/ml in absence of Sprague-Dawley rat liver S9 fraction after by SOS/umu assay relative to control; assay type: toxicity, organism-based; details: salmonella enterica subsp. enterica serovar typhimurium, read-out: FC

| Structure (SMILES) | fold induction at 0.0002 mg/ml [1] | viability at 0.016 mg/ml [2] | CC50 [3] | viability at 0.008 mg/ml [4] | fold induction at 0.0005 mg/ml [5] | viability at 0.0005 mg/ml [6] | fold induction at 0.0002 mg/ml [7] | IC50 (Plasmodium falciparum [8]) | viability at 0.002 mg/ml [9] | viability at 0.002 mg/ml [10] | fold induction at 0.004 mg/ml [11] | selectivity ratio [12] | fold induction at 0.001 mg/ml [13] | viability at 0.004 mg/ml [14] | viability at 0.0002 mg/ml [15] | viability at 0.001 mg/ml [16] | fold induction at 0.002 mg/ml [17] | viability at 0.016 mg/ml [18] | fold induction at 0.016 mg/ml [19] | viability at 0.0002 mg/ml [20] | also measured |
| --- | --- | --- | --- | --- | --- | --- | --- | --- | --- | --- | --- | --- | --- | --- | --- | --- | --- | --- | --- | --- | --- |
| OC(CCN1CCN(C(c2ccccc2)c2ccccc2)CC1)c1ccc(Cl)cc1 (stereo unspecified) | 1 | 86.6% | 462 µM | 125% | 0.9 | 110% | 1 | 3.93 µM | 88.9% | 108% | 1 | 118 | 1.1 | 102% | 105% | 106% | 0.7 | 112% | 1.1 | 96.4% | fold induction at 0.008 mg/ml [21]: 0.9; IC50 (Plasmodium falciparum [22]): 24.9 µM; viability at 0.008 mg/ml [23]: 98.8%; solubility [24]: Insoluble; fold induction at 0.001 mg/ml [25]: 0.6; viability at 0.004 mg/ml [26]: 89.5%; fold induction at 0.002 mg/ml [27]: 1; fold induction at 0.016 mg/ml [28]: 0.9; fold induction at 0.0005 mg/ml [29]: 0.6; viability at 0.0005 mg/ml [30]: 94.3%; viability at 0.001 mg/ml [31]: 96.7%; fold induction at 0.004 mg/ml [32]: 1; fold induction at 0.008 mg/ml [33]: 0.9 |
| OC(CCN1CCN(C(c2ccccc2)c2ccccc2)CC1)c1ccc(Br)cc1 (stereo unspecified) | 0.8 | 87.8% | 351 µM | 116% | 0.8 | 108% | 1 | 3.09 µM | 85.9% | 105% | 1 | 114 | 1 | 114% | 107% | 98.3% | 0.8 | 121% | 1 | 96.7% | fold induction at 0.008 mg/ml [21]: 0.9; IC50 (Plasmodium falciparum [22]): 52.2 µM; viability at 0.008 mg/ml [23]: 98.1%; solubility [24]: Insoluble; fold induction at 0.001 mg/ml [25]: 0.7; viability at 0.004 mg/ml [26]: 87.2%; fold induction at 0.002 mg/ml [27]: 1.1; fold induction at 0.016 mg/ml [28]: 0.8; fold induction at 0.0005 mg/ml [29]: 0.5; viability at 0.0005 mg/ml [30]: 104%; viability at 0.001 mg/ml [31]: 84.1%; fold induction at 0.004 mg/ml [32]: 1; fold induction at 0.008 mg/ml [33]: 1.1 |
